This note sets out measurements from ChEMBL document CHEMBL5385966, “Synthesis and biological evaluation of new naphthalimide-thiourea derivatives as potent antimicrobial agents active against multidrug-resistant Staphylococcus aureus and Mycobacterium tuberculosis” (RSC Med Chem, 2024).

Each structure is given as a SMILES string. In brackets after ≈: the same amount, converted by molar mass. Activity calls are given as the source filed them. No cut-off for these calls is given here.

Series [1] concerns Staphylococcus aureus. Description: Antibacterial activity against Staphylococcus aureus ATCC 29213 assessed as bacterial growth inhibition incubated for 16 to 18 hrs by CLSI based antibiotic susceptibility testing method. Particulars: time 16-18 hrs. It counts as functional. The gist of the method:
(§1)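 Broth microdilution in cation-adjusted Mueller-Hinton broth. Compounds were tested at […], with levofloxacin as reference and medium-only controls. Plates were incubated at 37 °C for 16-18 h. MIC was the lowest concentration with no visible growth; three independent determinations, each in duplicate.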

Series [2] concerns Mycobacterium tuberculosis. Description: Antimycobacterial activity against Mycobacterium tuberculosis H37Rv ATCC 27294 assessed as bacterial growth inhibition incubated for 7 days by resazurin dye based broth microdilution method. It counts as functional. Particulars: H37Rv ATCC 27294, 168 h, time 7 day. The gist of the method: (§2)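 Broth microdilution in Middlebrook 7H9 with 10% ADC-Tween-80 (0.2% glycerol, 0.05% Tween-80), inoculum ~10⁶ cfu/mL. Compounds came from 10 mg/mL DMSO stocks and were tested as two-fold serial dilutions at 37 °C, 7 days for M. tuberculosis H37Rv and 72 h for NTM. Growth was read visually with PrestoBlue resazurin dye; MIC was the lowest concentration preventing growth. Triplicate determinations, each in duplicate.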

The next series deals with Escherichia coli. Description: Antibacterial activity against Escherichia coli ATCC 25922 assessed as bacterial growth inhibition incubated for 16 to 18 hrs by CLSI based antibiotic susceptibility testing method. The class given is functional, organism-based. Particulars: time 16-18 hrs. The gist of the method:
as §1

The next series has as its system Klebsiella pneumoniae. Description: Antibacterial activity against Klebsiella pneumoniae BAA 1705 assessed as bacterial growth inhibition incubated for 16 to 18 hrs by CLSI based antibiotic susceptibility testing method. Particulars: time 16-18 hrs. It counts as functional, organism-based. The procedure, abridged: as §1
In another series the test system is Acinetobacter baumannii. Description: Antibacterial activity against Acinetobacter baumannii BAA 1605 assessed as bacterial growth inhibition incubated for 16 to 18 hrs by CLSI based antibiotic susceptibility testing method. Particulars: time 16-18 hrs. The class given is functional, organism-based. The procedure, abridged:
as §1

The test system of another series is Pseudomonas aeruginosa. Description: Antibacterial activity against Pseudomonas aeruginosa ATCC 27853 assessed as bacterial growth inhibition incubated for 16 to 18 hrs by CLSI based antibiotic susceptibility testing method. Particulars: time 16-18 hrs. The class given is functional, organism-based. The procedure, abridged: as §1
The subject of series [3] is Mycobacteroides abscessus. Description: Antimycobacterial activity against Mycobacterium abscessus ATCC 19977 assessed as bacterial growth inhibition incubated for 72 hrs by resazurin dye based broth microdilution method. It counts as functional, organism-based. The gist of the method:
as §2
On the technique in general: The colour change of resazurin is a common sign of viable cells or microbes.

Series [4] has as its system Mycolicibacterium fortuitum. Description: Antimycobacterial activity against Mycobacterium fortuitum ATCC 6841 assessed as bacterial growth inhibition incubated for 72 hrs by resazurin dye based broth microdilution method. The class given is functional, organism-based. The procedure, abridged:
as §2

A further series relates to Mycobacteroides chelonae. Description: Antimycobacterial activity against Mycobacteroides chelonae ATCC 35752 assessed as bacterial growth inhibition incubated for 72 hrs by resazurin dye based broth microdilution method. It counts as functional, organism-based. The procedure, abridged:
as §2

Series [5] is described as follows: Cytotoxicity against African green monkey Vero cells by MTT assay. Particulars: chlorocebus sabaeus. It counts as toxicity, cell-based. The procedure, abridged:
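Vero cells were seeded at ~10³ per well at 37 °C, 5% CO2. After 24 h, compounds were added at 5-100 mg/L for 72 h. […] was added for 4 h, formazan was dissolved in DMSO and read at 540 nm. CC50 was taken as the lowest concentration reducing viability by 50%; doxorubicin was the positive control; triplicate.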
On the technique in general: Tetrazolium dyes change colour on reduction, which living cells bring about.

A short description of series [6]: Selectivity index, ratio of CC50 for African green monkey Vero cells to MIC for Staphylococcus aureus ATCC 29213. The class given is toxicity, cell-based. Particulars: read-out: Selectivity Index.
Series [7] relates to Staphylococcus aureus. Description: Antibacterial activity against methicillin-sensitive Staphylococcus aureus ATCC 29213 clinical isolate assessed as bacterial growth inhibition incubated for 16 to 18 hrs by CLSI based antibiotic susceptibility testing method. It counts as functional. Particulars: time 16-18 hrs. The procedure, abridged: as §1
Series [8] relates to Staphylococcus aureus. Description: Antibacterial activity against methicillin/ceftriaxone/meropenem/gentamycin/linezolid-resistant Staphylococcus aureus NRS10100 clinical isolate assessed as bacterial growth inhibition incubated for 16 to 18 hrs by CLSI based antibiotic susceptibility testing method. The class given is functional. Particulars: time 16-18 hrs. The gist of the method:
as §1

In series [9] the test system is Staphylococcus aureus. Description: Antibacterial activity against methicillin/ceftriaxone/meropenem/gentamycin/linezolid-resistant Staphylococcus aureus NRS10119 clinical isolate assessed as bacterial growth inhibition incubated for 16 to 18 hrs by CLSI based antibiotic susceptibility testing method. It counts as functional. Particulars: time 16-18 hrs. The procedure, abridged: as §1

Series [10] has as its system Staphylococcus aureus. Description: Antibacterial activity against methicillin/ceftriaxone/meropenem-resistant Staphylococcus aureus NRS10129 clinical isolate assessed as bacterial growth inhibition incubated for 16 to 18 hrs by CLSI based antibiotic susceptibility testing method. It counts as functional. Particulars: time 16-18 hrs. The procedure, abridged:
as §1

Series [11] has as its system Staphylococcus aureus. Description: Antibacterial activity against methicillin/ceftriaxone/meropenem-resistant Staphylococcus aureus NRS10186 clinical isolate assessed as bacterial growth inhibition incubated for 16 to 18 hrs by CLSI based antibiotic susceptibility testing method. Particulars: time 16-18 hrs. The class given is functional. The gist of the method:
as §1

For series [12], the system named is Staphylococcus aureus. Description: Antibacterial activity against methicillin/ceftriaxone/meropenem-resistant Staphylococcus aureus NRS10191 clinical isolate assessed as bacterial growth inhibition incubated for 16 to 18 hrs by CLSI based antibiotic susceptibility testing method. Particulars: time 16-18 hrs. The class given is functional. The gist of the method: as §1

Series [13] has as its system Staphylococcus aureus. Description: Antibacterial activity against methicillin/ceftriaxone/meropenem-resistant Staphylococcus aureus NRS10192 clinical isolate assessed as bacterial growth inhibition incubated for 16 to 18 hrs by CLSI based antibiotic susceptibility testing method. It counts as functional. Particulars: time 16-18 hrs. The procedure, abridged: as §1

Series [14] relates to Staphylococcus aureus. Description: Antibacterial activity against methicillin/ceftriaxone/meropenem-resistant Staphylococcus aureus NRS10193 clinical isolate assessed as bacterial growth inhibition incubated for 16 to 18 hrs by CLSI based antibiotic susceptibility testing method. It counts as functional. Particulars: time 16-18 hrs. The procedure, abridged:
as §1

Series [15] deals with Staphylococcus aureus. Description: Antibacterial activity against methicillin/ceftriaxone-resistant Staphylococcus aureus NRS10194 clinical isolate assessed as bacterial growth inhibition incubated for 16 to 18 hrs by CLSI based antibiotic susceptibility testing method. It counts as functional. Particulars: time 16-18 hrs. The gist of the method: as §1
The subject of series [16] is Staphylococcus aureus. Description: Antibacterial activity against methicillin/ceftriaxone/meropenem-resistant Staphylococcus aureus NRS10198 clinical isolate assessed as bacterial growth inhibition incubated for 16 to 18 hrs by CLSI based antibiotic susceptibility testing method. Particulars: time 16-18 hrs. It counts as functional. The gist of the method:
as §1

Series [17] relates to Staphylococcus aureus. Description: Antibacterial activity against methicillin/ceftriaxone/meropenem/gentamycin/vancomycin/teicoplanin-resistant Staphylococcus aureus VRS1 clinical isolate assessed as bacterial growth inhibition incubated for 16 to 18 hrs by CLSI based antibiotic susceptibility testing method. It counts as functional. Particulars: time 16-18 hrs. The procedure, abridged: as §1

Series [18] deals with Staphylococcus aureus. Description: Antibacterial activity against methicillin/ceftriaxone/meropenem/vancomycin/teicoplanin-resistant Staphylococcus aureus VRS4 clinical isolate assessed as bacterial growth inhibition incubated for 16 to 18 hrs by CLSI based antibiotic susceptibility testing method. The class given is functional. Particulars: time 16-18 hrs. The gist of the method: as §1

The test system of series [19] is Staphylococcus aureus. Description: Antibacterial activity against methicillin/ceftriaxone/meropenem/vancomycin/teicoplanin-resistant Staphylococcus aureus VRS12 clinical isolate assessed as bacterial growth inhibition incubated for 16 to 18 hrs by CLSI based antibiotic susceptibility testing method. The class given is functional. Particulars: time 16-18 hrs. The gist of the method: as §1

The term MIC denotes the lowest concentration found to suppress growth. Broadly, the CC50 is the concentration that lowers cell viability or growth by half. As to `O=C(CN1C(=O)c2cccc3cccc(c23)C1=O)NC1CCN(C(=S)NC2CCCCC2)CC1`, the MIC is 0.25 µg/mL (≈ 0.522 µM) in the series with Staphylococcus aureus [1]; > 64 µg/mL in series [2]; 0.25 µg/mL (≈ 0.522 µM) with Staphylococcus aureus [7]; 0.25 µg/mL (≈ 0.522 µM) with Staphylococcus aureus [8]; 0.125 µg/mL (≈ 0.261 µM) with Staphylococcus aureus [9]; 0.5 µg/mL (≈ 1.04 µM) in the series with Staphylococcus aureus [10]. Moreover, the MIC in the series with Staphylococcus aureus [11] turned out to be 0.125 µg/mL (≈ 0.261 µM); with Staphylococcus aureus [12], 0.125 µg/mL (≈ 0.261 µM); with Staphylococcus aureus [13], 0.25 µg/mL (≈ 0.522 µM); in the series with Staphylococcus aureus [14] it was 0.125 µg/mL (≈ 0.261 µM); in the series on Staphylococcus aureus [15] it was 0.25 µg/mL (≈ 0.522 µM); with Staphylococcus aureus [16] it was 0.25 µg/mL (≈ 0.522 µM). The MIC in the series on Staphylococcus aureus [17] worked out at 0.5 µg/mL (≈ 1.04 µM); in the series with Staphylococcus aureus [18], 0.25 µg/mL (≈ 0.522 µM); with Staphylococcus aureus [19], 0.25 µg/mL (≈ 0.522 µM). Besides, the “growth inhibition (GI)” value (with Escherichia coli; in the series with Klebsiella pneumoniae; with Acinetobacter baumannii; in the series on Pseudomonas aeruginosa; in series [3]; in [4]) was “inactive” throughout. Further, the “growth inhibition (GI)” value in the series with Mycobacteroides chelonae was “inactive”. Also, in series [5], the CC50 is > 10 µg/mL. The selectivity ratio in series [6] is > 40.
For `O=C(CN1C(=O)c2cccc3cccc(c23)C1=O)N1CCC(NC(=S)Nc2ccccc2)CC1`, the MIC in the series on Staphylococcus aureus [1] is 0.5 µg/mL (≈ 1.06 µM); in [2], > 64 µg/mL; in the series with Staphylococcus aureus [7], 1 µg/mL (≈ 2.12 µM); in the series with Staphylococcus aureus [8], 1 µg/mL (≈ 2.12 µM); with Staphylococcus aureus [9], 0.25 µg/mL (≈ 0.529 µM); in the series on Staphylococcus aureus [10], 1 µg/mL (≈ 2.12 µM). In addition, the MIC is 0.25 µg/mL (≈ 0.529 µM) with Staphylococcus aureus [11]; 0.25 µg/mL (≈ 0.529 µM) with Staphylococcus aureus [12]; 0.25 µg/mL (≈ 0.529 µM) in the series with Staphylococcus aureus [13]; 0.25 µg/mL (≈ 0.529 µM) in the series on Staphylococcus aureus [14]; 1 µg/mL (≈ 2.12 µM) in the series on Staphylococcus aureus [15]; 0.25 µg/mL (≈ 0.529 µM) in the series on Staphylococcus aureus [16]. The MIC was 0.5 µg/mL (≈ 1.06 µM) in the series with Staphylococcus aureus [17], 0.25 µg/mL (≈ 0.529 µM) in the series on Staphylococcus aureus [18] and 0.5 µg/mL (≈ 1.06 µM) with Staphylococcus aureus [19]. For the same compound, the “growth inhibition (GI)” value (in the series on Escherichia coli; in the series on Klebsiella pneumoniae; in the series on Acinetobacter baumannii; with Pseudomonas aeruginosa; in [3]; in series [4]) was “inactive” in each case. For the same compound, in the series on Mycobacteroides chelonae, the “growth inhibition (GI)” value is “inactive”. Also, the CC50 in series [5] was > 100 µg/mL. For the same compound, the selectivity ratio in series [6] is > 200.
`O=C(CN1C(=O)c2cccc3cccc(c23)C1=O)N1CCC(NC(=S)NC2CCCCC2)CC1`: the minimum inhibitory concentration (MIC) was 0.125 µg/mL (≈ 0.261 µM) with Staphylococcus aureus [1]; > 64 µg/mL in series [2]; 0.125 µg/mL (≈ 0.261 µM) in the series with Staphylococcus aureus [7]; 0.125 µg/mL (≈ 0.261 µM) with Staphylococcus aureus [8]; 0.125 µg/mL (≈ 0.261 µM) in the series with Staphylococcus aureus [9]; 0.125 µg/mL (≈ 0.261 µM) in the series with Staphylococcus aureus [10]. For the same compound, the minimum inhibitory concentration (MIC) in the series on Staphylococcus aureus [11], with Staphylococcus aureus [12], with Staphylococcus aureus [13], in the series with Staphylococcus aureus [14], in the series on Staphylococcus aureus [15] and in the series on Staphylococcus aureus [16] was 0.125 µg/mL (≈ 0.261 µM) in each case. In addition, the MIC in the series with Staphylococcus aureus [17], in the series with Staphylococcus aureus [18] and in the series on Staphylococcus aureus [19] was 0.125 µg/mL (≈ 0.261 µM) each time. Also, the “growth inhibition (GI)” value (with Escherichia coli; in the series with Klebsiella pneumoniae; with Acinetobacter baumannii; in the series on Pseudomonas aeruginosa; in [3]; in series [4]) was “inactive” in each case. Further, the “growth inhibition (GI)” value in the series on Mycobacteroides chelonae was “inactive”. For the same compound, the CC50 in [5] was > 100 µg/mL. Further, the selectivity ratio in series [6] is > 800.
